Assay [1] relates to HL-60. In words: Induction of apoptosis in human HL60 cells assessed as caspase-3 activation at 20 ug/ml after 6 hrs. It counts as functional, cell-based. An outline of the steps:
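HL-60 cells (2 × 10^6) treated 6 h at 37 °C at 0, 10 or 20 µg/mL, with 10 µg/mL etoposide as reference, then lysed on ice. Lysate equivalent to 200 µg protein mixed with reaction buffer containing DEVD-pNA. Incubated 2 h at 37 °C, released pNA read at 405 nm. Mean ± SE of triplicates.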

The subject of assay [2] is HL-60. In words: Cytotoxicity against human HL60 cells after 72 hrs by MTT assay. It counts as functional, cell-based. Particulars: HL-60, 72 h. In outline:
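HL-60 cells kept in RPMI 1640 with heat-inactivated 10% FBS, penicillin and streptomycin. Seeded at 4 × 10^4 cells/mL and preincubated 24 h at 37 °C in air/CO2 (19:1). Sample added in EtOH-H2O (1:1) to final 0.1-10 µg/mL, vehicle alone in controls. Incubated 72 h more, growth read by modified MTT (Sargent and Taylor). IC50 taken from dose-response curve. Triplicate.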

The test system of assay [3] is HL-60. In words: Induction of apoptosis in human HL60 cells by morphology study. It is filed as functional, cell-based.
Assay [4] relates to HL-60. In words: Induction of DNA fragmentation in human HL60 cells at 20 ug/ml after 18 hrs by agarose gel electrophoresis. It is filed as functional, cell-based. An outline of the steps:
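HL-60 cells treated 18 h at 37 °C at 0, 10 or 20 µg/mL, with 10 µg/mL etoposide as reference. Genomic DNA extracted from 2 × 10^6 cells by kit with RNase A step. Run on 2% agarose in 40 mM Tris-acetate (pH 7.4) at 50 V for 1 h. Ladder pattern viewed under UV.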

In assay [5] the test system is HL-60. Description: Cytotoxicity against human HL60 cells at 10 ug/mL after 72 hrs by MTT assay. Background: Tetrazolium dyes change colour on reduction, which living cells bring about.

In brackets after ≈: the same amount, converted by molar mass. Activity calls are given as the source filed them. The calls are words filed in the database; no cut-off is given here.

This note sets out measurements from ChEMBL document CHEMBL1154200, “Steroidal glycosides from Agave utahensis and their cytotoxic activity” (J Nat Prod, 2009).

Consider `C[C@@H]1CC[C@@]2(OC1)O[C@H]1C[C@H]3[C@@H]4CC[C@@H]5C[C@@H](O[C@@H]6O[C@H](CO)[C@H](O[C@@H]7O[C@H](CO)[C@@H](O)[C@H](O)[C@H]7O[C@@H]7O[C@H](CO)[C@@H](O)[C@H](O)[C@H]7O)[C@H](O)[C@H]6O)CC[C@]5(C)[C@H]4CC[C@]3(C)[C@H]1[C@@H]2C`, for which the outcome in the assay with HL-60 [1] and in the assay with HL-60 [3] was Active. Further, the IC50 (as a rule, the concentration at which inhibition is half-maximal) with HL-60 [2] turned out to be 4.9 µg/mL (≈ 5.43 µM).
Regarding `C[C@@H]1CC[C@@]2(OC1)O[C@H]1C[C@H]3[C@@H]4CC[C@@H]5C[C@@H](O[C@@H]6O[C@H](CO)[C@@H](O[C@@H]7O[C@H](CO)[C@@H](O)[C@H](O)[C@H]7O)[C@H](O)[C@H]6O)CC[C@]5(C)[C@H]4CC[C@]3(C)[C@H]1[C@@H]2C`, the outcome in the assay with HL-60 [1], in the assay on HL-60 [4] and in the assay on HL-60 [3] was Active. The compound further showed an IC50 with HL-60 [2] of 4.9 µg/mL (≈ 6.61 µM).
Take `C[C@@H]1CC[C@@]2(OC1)O[C@H]1C[C@H]3[C@@H]4CC[C@@H]5C[C@@H](O[C@@H]6O[C@H](CO)[C@@H](O[C@@H]7O[C@H](CO)[C@@H](O)[C@H](O)[C@H]7O)[C@H](O)[C@H]6O)[C@@H](O)C[C@]5(C)[C@H]4CC[C@]3(C)[C@H]1[C@@H]2C`: in the assay on HL-60 [5], the outcome was inactive.
Same read-out and setting: to `C[C@@H]1CC[C@@]2(OC1)O[C@H]1C[C@H]3[C@@H]4CC[C@@H]5C[C@@H](O[C@@H]6O[C@H](CO)[C@@H](O[C@@H]7O[C@H](CO)[C@@H](O)[C@H](O)[C@H]7O)[C@H](O)[C@H]6O)CC[C@]5(C)[C@H]4CC(=O)[C@]3(C)[C@H]1[C@@H]2C` belongs “inactive”; to `C[C@@H]1CC[C@@]2(OC1)O[C@H]1C[C@H]3[C@@H]4CC[C@@H]5C[C@@H](O[C@@H]6O[C@H](CO)[C@H](O[C@@H]7O[C@H](CO)[C@@H](O)[C@H](O)[C@H]7O)[C@H](O)[C@H]6O[C@@H]6O[C@H](CO)[C@@H](O)[C@H](O)[C@H]6O)[C@@H](O)C[C@]5(C)[C@H]4CC[C@]3(C)[C@H]1[C@@H]2C`, “inactive”.
`C[C@@H]1CC[C@@]2(OC1)O[C@H]1C[C@H]3[C@@H]4CC[C@@H]5C[C@@H](O[C@@H]6O[C@H](CO)[C@H](O)[C@H](O[C@@H]7O[C@H](CO)[C@@H](O)[C@H](O)[C@H]7O)[C@H]6O)CC[C@]5(C)[C@H]4CC[C@]3(C)[C@H]1[C@@H]2C` showed an IC50 with HL-60 [2] of 7 µg/mL (≈ 9.45 µM). Further, the result with HL-60 [3] was inactive.
For the compound `C[C@@H]1CC[C@@]2(OC1)O[C@H]1C[C@H]3[C@@H]4CC[C@@H]5C[C@@H](O[C@@H]6O[C@H](CO)[C@H](O)[C@H](O[C@@H]7O[C@H](CO)[C@@H](O)[C@H](O)[C@H]7O)[C@H]6O)CC[C@]5(C)[C@H]4CC(=O)[C@]3(C)[C@H]1[C@@H]2C`, the outcome in the assay with HL-60 [5] was inactive.
Same read-out and setting: to `CO[C@]1(CC[C@@H](C)CO[C@@H]2O[C@H](CO)[C@@H](O)[C@H](O)[C@H]2O)O[C@H]2C[C@H]3[C@@H]4CC[C@@H]5C[C@@H](O[C@@H]6O[C@H](CO)[C@@H](O[C@@H]7O[C@H](CO)[C@@H](O)[C@H](O)[C@H]7O)[C@H](O)[C@H]6O)CC[C@]5(C)[C@H]4CC[C@]3(C)[C@H]2[C@@H]1C` belongs “inactive”; to `C[C@@H]1CC[C@@]2(OC1)O[C@H]1C[C@H]3[C@@H]4CC[C@@H]5C[C@@H](O[C@@H]6O[C@H](CO)[C@H](O[C@@H]7O[C@H](CO)[C@@H](O)[C@H](O)[C@H]7O[C@@H]7O[C@H](CO)[C@@H](O)[C@H](O)[C@H]7O)[C@H](O)[C@H]6O)[C@@H](O)C[C@]5(C)[C@H]4CC[C@]3(C)[C@H]1[C@@H]2C`, “inactive”.
